Sampled rows, rich in hits. Any-hit rate of the full collection: about 1.7%.
IDE inh: inhibits human insulin-degrading enzyme in HEK cells. inhibition, % at 5.59 µM. FAbetaB cleavage, fluorescence polarization. 320,000 tested, 0.41% active. P14735;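 active means percent inhibition above the average of all tested compounds plus 3 SD, set per screening campaign, cut at about 16% in these data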;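 further: IDE supplied by intact live HEK cells; FP after avidin binding of uncleaved biotin substrate so inhibition keeps polarization high; 0% = DMSO wells and 100% = 60 µM reference IDE inhibitor Ii1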
HNF4A DNA FP: change in binding of human HNF4 alpha to DNA | P41235 | HNF4a-FITC DNA binding, fluorescence polarization, 1 h | activity change, % at 10 µM | 360,000 tested, 0.3% active; in the data active means activity change above about 30%, passing the limit was not always enough
IDE cell activ: IDE (human) activation, cell-based; P14735; HEK cells, FAbeta-B cleavage, fluorescence polarization; 0% vehicle, 100% cell-free pure enzyme wells; activation, % at 5.96 µM; 340,000 tested, 0.073% active; AID 493087;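 active means activation above the mean of all tested compounds plus 3 SD, set per screening campaign, cut at about 17% in these data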
TPT1 inh: blocks Candida albicans tRNA 2'-phosphotransferase. 300,000 tested, 0.81% active. recombinant caTPT1, FP RNA substrate dephosphorylation. inhibition, % at 5 µM. AID 1962;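 active means inhibition above the mean of all tested compounds plus 3 SD, set per screening campaign, cut at about 24% in these data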;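 further: plate controls were DMSO alone for no effect and ferristatin control at 100 nM for full effect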
CSN deneddyl inh: blocks human CSN-mediated cullin deneddylation. inhibition, % at 12.5 µM. Purified CSN, SCF-Nedd8-OG deneddylation, fluorescence polarization. Q92905. 360,000 tested, 0.38% active. AID 651999;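 active means pattern-corrected inhibition above about 35%, with an unprinted fluorescence ratio check between 0.5 and 1.5, limit read from the data, passing the limit was not always enough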;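 further: 0% = enzyme with substrate and 100% = substrate without enzyme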
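Material: purified human Csn5 enzyme expressed in HEK293T cells / Medium: Tris buffer pH 7.5, NaCl, DTT, Tween-20, trehalose, ovalbumin / Compound dosing: 12.5 µM single point / Schedule: 90 min incubation of compound, enzyme and substrate at room temperature / Signal: fluorescence polarization of the substrate / Control set: no-enzyme wells high, enzyme-with-substrate wells low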
Rpn11 inh: Rpn11 (human) deubiquitinase inhibition. O00487. inhibition, % at 20 µM. human 26S proteasome, Ub4-pepOG fluorescence polarization; 20S core pre-blocked with epoxomicin. 360,000 tested, 0.59% active;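 active means inhibition at 20 µM, scaled to each plate's controls, above about 33%, limit read from the data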
Target sequence (O00487 whole entry, looked up): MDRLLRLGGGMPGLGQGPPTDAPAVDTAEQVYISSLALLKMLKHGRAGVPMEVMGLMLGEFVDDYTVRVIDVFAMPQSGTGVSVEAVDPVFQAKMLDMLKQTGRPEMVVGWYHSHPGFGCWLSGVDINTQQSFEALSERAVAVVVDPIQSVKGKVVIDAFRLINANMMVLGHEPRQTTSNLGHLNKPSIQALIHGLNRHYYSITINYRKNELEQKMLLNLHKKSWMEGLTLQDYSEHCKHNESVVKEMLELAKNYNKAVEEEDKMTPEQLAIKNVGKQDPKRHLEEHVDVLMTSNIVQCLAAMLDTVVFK
caTPT1 confirm: TPT1 (C. albicans) inhibition, confirmation | shares compounds with TPT1 inh | recombinant caTPT1, fluorescence polarization, RNase T1 coupled | inhibition, % at 5 µM | 2,400 tested, 74% active;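 active means inhibition above the primary screen limit, the mean inhibition of all tested compounds plus 3 SD, cut at about 25% in these data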
RNase T1 counter: RNase T1 inhibition in TPT1 counter-screen; 2,400 tested, 83% active; AID 2153; RNase T1 cleavage, fluorescence polarization, 1536-well; inhibition, % at 5 µM; shares compounds with TPT1 inh;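 active means inhibition above the solvent-only control well mean plus 3 SD, limit set per screening run, cut at about 23% in these data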;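 further: plate controls were DMSO wells with enzyme for no effect and wells without RNase T1 for full effect; inhibitors block cleavage so intact labeled substrate keeps polarization high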
Target sequence (P00651 whole entry, looked up): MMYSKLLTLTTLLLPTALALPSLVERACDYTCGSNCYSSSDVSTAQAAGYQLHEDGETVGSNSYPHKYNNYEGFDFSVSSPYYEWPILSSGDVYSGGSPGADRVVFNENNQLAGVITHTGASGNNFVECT
IDE inh confirm: confirmation of human insulin-degrading enzyme inhibitors in cells; shares compounds with IDE inh; HEK cells, FAbetaB cleavage, fluorescence polarization; inhibition, % at 5.59 µM; 1,200 tested, 51% active; AID 435028;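 active means mean inhibition across triplicate wells above the cutoff set by the earlier primary insulin-degrading enzyme screen, cut at about 16% in these data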;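 further: 0% = DMSO wells and 100% = 60 µM reference IDE inhibitor Ii1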
HEK293 tox: HEK cell cytotoxicity, counter-screen for IDE inhibitors; shares compounds with IDE inh; HEK293 cytotoxicity, ATP luminescence; inhibition, % at 5.59 µM; 1,200 tested, 28% active; in the data active means inhibition above about 22%;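 further: 0% = vehicle wells and 100% = reference cytotoxic drug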
* = called active by the depositor; nt = no result given.

SMILES	IDE inh	HNF4A DNA FP	IDE cell activ	TPT1 inh	CSN deneddyl inh	Rpn11 inh	caTPT1 confirm	RNase T1 counter	IDE inh confirm	HEK293 tox
COCCNC(=O)/C(C#N)=C/c1ccc(N2CCOCC2)o1	16.4*	155.4	-16.2	156.9*	109.2	nt	169.2*	164.4*	16.0	7.0
CC(C)N1CCc2c(sc(NC(=S)NC(=O)c3ccccc3)c2C#N)C1	19.2*	43.8*	-12.9	94.3*	40.3*	nt	80.8*	85.5*	10.6	10.5
CCCN1CCc2c(sc(NC(=S)NC(=O)c3ccccc3)c2C#N)C1	38.6*	93.0	-33.1	87.5*	-98.3	nt	61.9*	70.7*	9.4	12.9
CCN(CC)c1ccc(/C=C(\C#N)C(=O)NCc2ccco2)cc1	90.2*	nt	nt	110.0*	nt	nt	103.7*	113.5*	51.8*	14.5
COc1ccc2c(c1)c(/C=C/c1cc[n+](C)cc1)cn2C	26.9*	127.2	-19.1	72.2*	73.9*	nt	87.7*	90.7*	46.7*	43.5*
COc1ccc(C2C(C#N)=C(N)OC(C(C)(C)C)=C2C#N)cc1OC (stereo not given)	-3.2	0.9	-2.6	-3.2	-4.7	-2.2	nt	nt	nt	nt
CCN(CC)c1ccc(/C=C/C(=O)c2ccc(Br)cc2)cc1	163.2*	-4.1	-117.5	97.1*	-92.4	nt	94.3*	95.6*	61.1*	14.0
O=C(O)CCNc1cc(N2CCN(C(=O)c3ccco3)CC2)c2noc3c2c1C(=O)c1ccccc1-3	6.1	-10.8	-0.8	-17.5	28.2	nt	nt	nt	nt	nt
CCOC(=O)c1cn(CC(=O)Nc2cccc(F)c2)nn1	2.2	0.5	-2.6	-1.6	0.9	-5.8	nt	nt	nt	nt
Cc1cccc(NC(=O)Nc2cccnc2)c1C	nt	4.7	6.1	nt	-2.2	5.2	nt	nt	nt	nt
Cc1sc2ncnc(SCC(=O)NC(C)(C)C)c2c1C	0.8	2.5	-8.7	-2.0	-3.6	-6.6	nt	nt	nt	nt
COc1ccc(-n2c(N)c(C(=O)NCC3CCCO3)c3nc4ccccc4nc32)c(OC)c1 (stereo not given)	-3.0	2.9	3.0	-0.3	2.3	1.0	nt	nt	nt	nt
CCN1C/C(=C/c2ccc(N3CCOCC3)cc2)C(=O)/C(=C/c2ccc(N3CCOCC3)cc2)C1	18.0*	0.7	-24.2	98.7*	33.3	nt	97.4*	93.1*	29.0*	93.5*
C=CCN1C(=O)/C(=C/c2ccsc2)SC1=S	1.1	3.5	3.6	-2.3	-2.8	-7.2	nt	nt	nt	nt
CCOc1ccc(N2C(=O)S/C(=C\c3ccc(O)c(OC)c3)C2=O)cc1	19.2*	10.9	-11.4	65.9*	4.7	16.4	48.1*	57.9*	20.5*	6.9
COc1ccc(N/C=C/C(=O)c2ccccc2)cc1	4.5	4.3	-1.3	-4.1	-2.8	2.6	nt	nt	nt	nt
O=C1c2cc(Cl)ccc2OC2(CCNCC2)C12CC(c1ccccc1)=NO2 (stereo not given)	7.8	4.8	-2.6	-1.4	0.8	-1.6	nt	nt	nt	nt
CSc1sc(-c2ccnc(=S)[nH]2)c(-c2ccccc2)c1C#N	-2.9	2.5	nt	3.9	-1.0	7.7	nt	nt	nt	nt
CCOc1cc(OCC)cc(C(=O)N2CCC[C@H]2C(=O)N2CCC[C@H]2C(=O)N(C)Cc2ccccc2)c1	nt	-4.0	nt	nt	-1.6	nt	nt	nt	nt	nt
Cc1ccccc1-n1c(O)c(/C=C/C=Nc2ccccc2)c(=O)[nH]c1=O	65.5*	170.9	-70.7	153.7*	30.9	nt	168.4*	157.1*	84.8*	6.9
O=C(COc1ccccc1)NN1C(=O)CSC1=S	6.4	-1.1	-4.5	3.2	7.5	3.1	nt	nt	nt	nt
CCN(CC)c1ccc(/C=N/NC(=O)c2cccc(S(=O)(=O)Nc3ccccc3OC)c2)c(O)c1	33.2*	17.7	-21.2	55.2*	6.8	nt	78.0*	87.4*	34.5*	99.8*
CC(=O)c1sc(N/N=C\c2ccccc2O)nc1C	30.7*	34.7*	-37.4	135.8*	12.9	nt	118.0*	114.8*	47.5*	6.1
Cc1cc(Cl)ccc1C(O)c1ncc(-c2cccc3ccccc23)[nH]1 (stereo not given)	nt	4.4	nt	nt	-2.0	1.5	nt	nt	nt	nt
CN1CCC/C1=C/C=C1\SC(=S)NC1=O	76.3*	-4.8	-71.9	145.9*	7.8	nt	153.9*	140.4*	68.5*	7.3
SMILES	IDE inh	HNF4A DNA FP	IDE cell activ	TPT1 inh	CSN deneddyl inh	Rpn11 inh	caTPT1 confirm	RNase T1 counter	IDE inh confirm	HEK293 tox
CCCC(=O)Nc1c(C(=O)OCC)[nH]c2ccccc12	1.1	0.9	4.7	-2.1	3.2	-0.7	nt	nt	nt	nt
CC(C)C[C@H]1CNC(=O)C(=O)N1C[C@@H]1CCCN1C[C@H](CC(C)C)N1C[C@H](Cc2ccccc2)N(CCc2ccccc2)C(=O)C1=O	nt	1.5	nt	nt	-2.7	nt	nt	nt	nt	nt
O=C(Cc1ccccc1)Nn1c(O)c(/C=C2\C=Nc3ccccc32)sc1=S	61.8*	53.2*	-63.4	139.4*	8.7	35.5	94.2*	104.7*	43.4*	10.9
Cn1cccc1/C=C1\CCC/C(=C\c2cccn2C)C1=O	71.4*	146.1	-73.5	192.4*	-0.3	nt	194.4*	171.3*	117.5*	23.2*
CN1/C(=C\C=C2/C(=O)Oc3ccccc3C2=O)C(C)(C)c2ccccc21	183.9*	nt	nt	98.0*	nt	nt	5.1	13.1	60.6*	23.2*
CC(=O)N1CCC(C(=O)N2c3ccccc3N=C(c3ccc(C(F)(F)F)cc3)C2C(=O)NC(C)(C)C)CC1 (stereo not given)	nt	0.4	nt	nt	-2.9	nt	nt	nt	nt	nt
Nc1c(C(=O)c2ccccc2)sc2nsc(SCCN3CCOCC3)c12	29.2*	33.5	nt	57.7*	13.1	nt	63.0*	72.2*	60.8*	57.9*
C#CCOCCOCCOCCNc1nc(N2CCN(C(=O)CCCCCCCCCCNC(=O)[C@@H](CCSC)n3cc(CCO)nn3)CC2)nc(N2CCN(C(=O)CCCCCCCCCCNC(=O)[C@H](CCSC)n3cc(CCO)nn3)CC2)n1	7.6	0.8	5.1	-0.6	-3.6	-2.4	nt	nt	nt	nt
Cc1[nH]nc2c1C(c1ccsc1C)C(C#N)=C(N)O2 (stereo not given)	2.9	4.5	10.7	-3.5	2.4	-8.7	nt	nt	nt	nt
CC(=O)Nc1cccc(C(=O)/C=C/c2ccc(N(C)C)cc2)c1	55.8*	83.1*	-174.2	102.8*	135.2	nt	99.9*	99.1*	50.9*	13.6
CN(C)c1ccc(/C=C/c2nc3ccccc3c(=O)n2-c2ccc(C(=O)O)cc2)cc1	130.6*	151.3	-115.1	143.8*	-75.9	nt	159.0*	143.4*	133.9*	8.5
N#C/C(=C\c1ccc(N2CCOCC2)o1)C(=O)NCC1CCCO1 (stereo not given)	16.6*	163.6	-25.7	161.2*	93.6	nt	168.4*	163.8*	22.5*	12.1
CN1/C(=C\C=C2/SC(=S)NC2=O)C(C)(C)c2ccccc21	115.8*	-3.9	-131.8	105.6*	-101.1	nt	111.0*	105.7*	151.6*	37.7*
